Measured values taken from ChEMBL document CHEMBL1671714, “High-level azithromycin resistance occurs in Neisseria gonorrhoeae as a result of a single point mutation in the 23S rRNA genes” (2010).
Converted amounts (≈) assume the structure as drawn. The source made the active and inactive calls. The calls are words filed in the database; no cut-off is given here.

What was measured:
Neisseria gonorrhoeae [1] = test: Antimicrobial activity against Neisseria gonorrhoeae expressing wild type 23S rRNA by Etest; assay type: functional
Outline: (§1)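 Isolates were revived from −80°C cryopreservative stocks by 18 to 20 h of growth on GC agar base with 1% IsoVitaleX at 36°C under 5% CO2, then subcultured. Erythromycin and azithromycin MICs were read by Etest.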

Neisseria gonorrhoeae [2] = test: Antimicrobial activity against Neisseria gonorrhoeae harboring A2059G mutation in 23S rRNA domain V allele 4 by Etest; assay type: functional; outline: as §1
Neisseria gonorrhoeae [3] = test: Antimicrobial activity against Neisseria gonorrhoeae harboring A2059G mutation in 23S rRNA domain V allele 2 by Etest; assay type: functional; outline: as §1
Neisseria gonorrhoeae [4] = test: Antimicrobial activity against Neisseria gonorrhoeae C2611T mutation in 23S rRNA domain V allele 3 by Etest; assay type: functional; outline: as §1
Neisseria gonorrhoeae [5] = test: Antimicrobial activity against Neisseria gonorrhoeae harboring A2059G mutation in 23S rRNA V domain allele 1, allele 2, allele 3 and allele 4 by Etest; assay type: functional; outline: as §1
Neisseria gonorrhoeae [6] = test: Antimicrobial activity against Neisseria gonorrhoeae harboring A2059G mutation in 23S rRNA V domain allele 1, allele 3 and allele 4 by Etest; assay type: functional; outline: as §1
Neisseria gonorrhoeae [7] = test: Antimicrobial activity against Neisseria gonorrhoeae isolate 136 NG-MAST sequence type 1704 harboring A2059G mutation in 23S rRNA V domain allele 1, allele 2, allele 3 and allele 4 selected after 0.5 to 8 mg/L of erythromycin by Etest; assay type: functional
Outline: (§2)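 Single-colony expansions of the parent isolate (~1 × 10^8 CFU by viable count) were spread on GC agar with 1% IsoVitaleX containing erythromycin in 2-fold steps from 0.5 to 8.0 mg/liter, and incubated 24 h at 36°C under 5% CO2. Growth on the highest-concentration plate was subcultured, confirmed as gonococcus (Gram stain, oxidase, Phadebact GC), and azithromycin and erythromycin MICs were read by Etest. Passages were run in duplicate.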

Neisseria gonorrhoeae [8] = test: Antimicrobial activity against Neisseria gonorrhoeae isolate 352521 NG-MAST sequence type 1443 harboring A2059G mutation in 23S rRNA V domain allele 1, allele 2, allele 3 and allele 4 selected after 0.5 to 8 mg/L of erythromycin by Etest; assay type: functional; outline: as §2
Neisseria gonorrhoeae [9] = test: Antimicrobial activity against Neisseria gonorrhoeae isolate 252611 NG-MAST sequence type 470 harboring A2059G mutation in 23S rRNA V domain allele 2 by Etest; assay type: functional; outline: as §1
Neisseria gonorrhoeae [10] = test: Antimicrobial activity against Neisseria gonorrhoeae isolate 252611 NG-MAST sequence type 470 harboring A2059G mutation in 23S rRNA V domain allele 1, allele 2, allele 3 and allele 4 selected after 0.5 to 8 mg/L of erythromycin by Etest; assay type: functional; outline: as §2
Neisseria gonorrhoeae [11] = test: Antimicrobial activity against Neisseria gonorrhoeae isolate 254921 NG-MAST sequence type 649 by Etest; assay type: functional; outline: as §1
Neisseria gonorrhoeae [12] = test: Antimicrobial activity against Neisseria gonorrhoeae isolate 254921 NG-MAST sequence type 649 selected after 2 to 8 mg/L of compound by Etest; assay type: functional
Neisseria gonorrhoeae [13] = test: Antimicrobial activity against Neisseria gonorrhoeae harboring A2059G mutation in 23S rRNA V domain allele 1, allele 2 and allele 4 by Etest; assay type: functional; outline: as §1
Neisseria gonorrhoeae [14] = test: microbe, parasite or virus in culture
Neisseria gonorrhoeae [15] = test: microbe, parasite or virus in culture; remark: listed apart in the source
Neisseria gonorrhoeae [16] = test: microbe, parasite or virus in culture; conditions: isolate 136
Neisseria gonorrhoeae [17] = test: microbe, parasite or virus in culture; conditions: isolate 352521
Neisseria gonorrhoeae [18] = test: Antimicrobial activity against Neisseria gonorrhoeae isolate 254921 NG-MAST sequence type 649 selected after 4 mg/L of erythromycin by Etest; assay type: functional, organism-based

Structure (SMILES) | MIC (Neisseria gonorrhoeae [1]) | MIC (Neisseria gonorrhoeae [2]) | MIC (Neisseria gonorrhoeae [3]) | MIC (Neisseria gonorrhoeae [4]) | MIC (Neisseria gonorrhoeae [5]) | MIC (Neisseria gonorrhoeae [6]) | MIC (Neisseria gonorrhoeae [7]) | MIC (Neisseria gonorrhoeae [8]) | MIC (Neisseria gonorrhoeae [9]) | MIC (Neisseria gonorrhoeae [10]) | MIC (Neisseria gonorrhoeae [11]) | MIC (Neisseria gonorrhoeae [12]) | MIC (Neisseria gonorrhoeae [13]) | MIC (Neisseria gonorrhoeae [14]) | MIC (Neisseria gonorrhoeae [15]) | MIC (Neisseria gonorrhoeae [16]) | MIC (Neisseria gonorrhoeae [17]) | Activity (Neisseria gonorrhoeae [18])
CC[C@H]1OC(=O)[C@H](C)[C@@H](O[C@H]2C[C@@](C)(OC)[C@@H](O)[C@H](C)O2)[C@H](C)[C@@H](O[C@@H]2O[C@H](C)C[C@H](N(C)C)[C@H]2O)[C@](C)(O)C[C@@H](C)CN(C)[C@H](C)[C@@H](O)[C@]1(C)O [AZITHROMYCIN] | 0.06 µg/mL (≈ 0.0801 µM) | 0.06 µg/mL (≈ 0.0801 µM) | 0.06 µg/mL (≈ 0.0801 µM) | 0.06 µg/mL (≈ 0.0801 µM) | ≥ 256 µg/mL | ≥ 256 µg/mL | > 256 µg/mL | > 256 µg/mL | 0.38 µg/mL (≈ 0.507 µM) | > 256 µg/mL | 0.25 µg/mL (≈ 0.334 µM) | 1.5 µg/mL (≈ 2 µM) | ≥ 256 µg/mL | 2 µg/mL (≈ 2.67 µM) | 2 µg/mL (≈ 2.67 µM) | 0.25 µg/mL (≈ 0.334 µM) | 0.25 µg/mL (≈ 0.334 µM) | 
CC[C@H]1OC(=O)[C@H](C)[C@@H](O[C@H]2C[C@@](C)(OC)[C@@H](O)[C@H](C)O2)[C@H](C)[C@@H](O[C@@H]2O[C@H](C)C[C@H](N(C)C)[C@H]2O)[C@](C)(O)C[C@@H](C)C(=O)[C@H](C)[C@@H](O)[C@]1(C)O [ERYTHROMYCIN] |  |  |  |  |  |  |  |  |  |  | 3 µg/mL (≈ 4.09 µM) | 4 µg/mL (≈ 5.45 µM) |  |  |  |  |  | Active
